# Experimental data published in ChEMBL document CHEMBL1154162, “Synthesis and structure-activity relationships of 2-(1,4'-bipiperidin-1'-yl)thiazolopyridine as H3 receptor antagonists” (Bioorg Med Chem Lett, 2009).
# Experiments:
# hERG (KCNH2) = hERG (KCNH2) (Homo sapiens, UniProt Q12809); assay: in vitro
# Histamine H3 receptor [1] = target: Histamine H3 receptor (Homo sapiens, UniProt Q9Y5N1); assay: Displacement of [3H]N-alpha-methylhistamine from human recombinant histamine H3 receptor expressed in HEK293 cells; format: cell-based
# Histamine H3 receptor (Homo sapiens, UniProt Q9Y5N1), sequence (Q9Y5N1 whole entry): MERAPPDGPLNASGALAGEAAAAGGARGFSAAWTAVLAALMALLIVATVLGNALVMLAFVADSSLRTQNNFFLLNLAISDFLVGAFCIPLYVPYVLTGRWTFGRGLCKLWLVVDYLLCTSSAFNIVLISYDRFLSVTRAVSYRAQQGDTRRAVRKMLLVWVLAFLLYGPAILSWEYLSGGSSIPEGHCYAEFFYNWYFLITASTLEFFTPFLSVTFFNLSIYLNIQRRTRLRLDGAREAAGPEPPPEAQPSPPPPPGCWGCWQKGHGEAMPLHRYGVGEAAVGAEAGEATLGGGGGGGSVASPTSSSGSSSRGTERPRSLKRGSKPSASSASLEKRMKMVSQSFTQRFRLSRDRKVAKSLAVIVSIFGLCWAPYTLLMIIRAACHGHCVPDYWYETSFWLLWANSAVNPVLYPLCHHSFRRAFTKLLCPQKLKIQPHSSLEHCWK
# Histamine H3 receptor [2] = target: Histamine H3 receptor (Mus musculus, UniProt P58406); assay: Displacement of [3H]N-alpha-methylhistamine from mouse brain histamine H3 receptor
# Histamine H3 receptor (Mus musculus, UniProt P58406), sequence (P58406 whole entry): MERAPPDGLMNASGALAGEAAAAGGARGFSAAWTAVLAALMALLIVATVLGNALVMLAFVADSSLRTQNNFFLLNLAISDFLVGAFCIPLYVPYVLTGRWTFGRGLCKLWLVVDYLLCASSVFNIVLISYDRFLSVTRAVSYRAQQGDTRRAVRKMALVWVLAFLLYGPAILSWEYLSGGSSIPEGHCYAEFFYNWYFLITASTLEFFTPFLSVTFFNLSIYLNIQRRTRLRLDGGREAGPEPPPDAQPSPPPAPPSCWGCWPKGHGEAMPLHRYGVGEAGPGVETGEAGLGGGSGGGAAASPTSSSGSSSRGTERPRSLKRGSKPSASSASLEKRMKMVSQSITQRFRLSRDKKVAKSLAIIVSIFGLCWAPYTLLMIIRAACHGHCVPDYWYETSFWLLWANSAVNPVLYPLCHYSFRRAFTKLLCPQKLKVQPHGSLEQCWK
# Mus musculus [3] = assay: Ex vivo displacement of [3H]N-alpha-methylhistamine from histamine H3 receptor in ICR mouse at 10 mg/kg, po by receptor occupancy assay relative to control; format: functional
# Outline: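 ICR mice dosed orally at 10 mg/kg. Cortex dissected 4 h after dosing and homogenized in ice-cold 50 mM Na2HPO4–KH2PO4 buffer pH 6.8, then frozen at −80 °C for at least 12 h. Protein measured by BCA. Incubation 30 min at room temperature, in quadruplicate. Stopped by filtration on PEI-presoaked GF/B plates and counted. Specific binding calculated as total minus nonspecific.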
# [4] = AUC (0 to 24 hrs) in monkey at 3 mg/kg, po; format: ADME, organism-based, Macaca mulatta; design: time < 24 hr, dose 3 mg/kg, route oral; conditions: rhesus monkey, plasma
# Outline: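 Monkeys dosed orally at 3 mg/kg. AUC calculated over 0–24 h.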
# [5] = Cmax in rat; format: ADME, organism-based; conditions: in vivo
# Outline: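 Rats dosed orally at 10 mg/kg. Cmax taken from the plasma profile.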
# [6] = Cmax in monkey; format: ADME, organism-based, Macaca mulatta; conditions: rhesus monkey, in vivo
# Outline: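 Monkeys dosed orally at 3 mg/kg. Cmax taken from the plasma profile.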
# in vivo [7] = conditions: rat, plasma, po, 10 mg/kg
# Histamine H3 receptor [8] = target: Histamine H3 receptor (Cavia porcellus, UniProt Q9JI35); assay: Antagonist activity at guinea pig jejunum histamine H3 receptor by electric field stimulation assay; format: functional, tissue-based; conditions: read-out: pA2 (converted)
# Histamine H3 receptor (Cavia porcellus, UniProt Q9JI35), sequence (Q9JI35 whole entry): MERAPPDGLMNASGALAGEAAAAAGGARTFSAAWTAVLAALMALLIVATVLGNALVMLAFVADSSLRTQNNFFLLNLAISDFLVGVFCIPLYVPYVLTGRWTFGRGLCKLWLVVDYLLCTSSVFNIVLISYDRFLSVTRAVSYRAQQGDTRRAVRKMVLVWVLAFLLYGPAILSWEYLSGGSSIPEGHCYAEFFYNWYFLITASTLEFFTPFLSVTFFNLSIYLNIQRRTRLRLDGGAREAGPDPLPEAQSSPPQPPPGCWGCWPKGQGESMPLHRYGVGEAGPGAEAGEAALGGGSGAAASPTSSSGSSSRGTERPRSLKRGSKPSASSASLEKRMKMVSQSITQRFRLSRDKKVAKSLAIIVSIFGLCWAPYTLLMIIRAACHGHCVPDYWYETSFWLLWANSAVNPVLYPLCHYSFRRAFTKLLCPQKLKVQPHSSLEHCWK
# in vivo [9] = conditions: ICR, mouse, brain/plasma, po, 30 mg/kg
# Mus musculus [10] = assay: Ex vivo displacement of [3H]N-alpha-methylhistamine from histamine H3 receptor in ICR mouse at 10 mg/kg, po by receptor occupancy assay relative to control
# hERG (KCNH2), sequence (Q12809 whole entry): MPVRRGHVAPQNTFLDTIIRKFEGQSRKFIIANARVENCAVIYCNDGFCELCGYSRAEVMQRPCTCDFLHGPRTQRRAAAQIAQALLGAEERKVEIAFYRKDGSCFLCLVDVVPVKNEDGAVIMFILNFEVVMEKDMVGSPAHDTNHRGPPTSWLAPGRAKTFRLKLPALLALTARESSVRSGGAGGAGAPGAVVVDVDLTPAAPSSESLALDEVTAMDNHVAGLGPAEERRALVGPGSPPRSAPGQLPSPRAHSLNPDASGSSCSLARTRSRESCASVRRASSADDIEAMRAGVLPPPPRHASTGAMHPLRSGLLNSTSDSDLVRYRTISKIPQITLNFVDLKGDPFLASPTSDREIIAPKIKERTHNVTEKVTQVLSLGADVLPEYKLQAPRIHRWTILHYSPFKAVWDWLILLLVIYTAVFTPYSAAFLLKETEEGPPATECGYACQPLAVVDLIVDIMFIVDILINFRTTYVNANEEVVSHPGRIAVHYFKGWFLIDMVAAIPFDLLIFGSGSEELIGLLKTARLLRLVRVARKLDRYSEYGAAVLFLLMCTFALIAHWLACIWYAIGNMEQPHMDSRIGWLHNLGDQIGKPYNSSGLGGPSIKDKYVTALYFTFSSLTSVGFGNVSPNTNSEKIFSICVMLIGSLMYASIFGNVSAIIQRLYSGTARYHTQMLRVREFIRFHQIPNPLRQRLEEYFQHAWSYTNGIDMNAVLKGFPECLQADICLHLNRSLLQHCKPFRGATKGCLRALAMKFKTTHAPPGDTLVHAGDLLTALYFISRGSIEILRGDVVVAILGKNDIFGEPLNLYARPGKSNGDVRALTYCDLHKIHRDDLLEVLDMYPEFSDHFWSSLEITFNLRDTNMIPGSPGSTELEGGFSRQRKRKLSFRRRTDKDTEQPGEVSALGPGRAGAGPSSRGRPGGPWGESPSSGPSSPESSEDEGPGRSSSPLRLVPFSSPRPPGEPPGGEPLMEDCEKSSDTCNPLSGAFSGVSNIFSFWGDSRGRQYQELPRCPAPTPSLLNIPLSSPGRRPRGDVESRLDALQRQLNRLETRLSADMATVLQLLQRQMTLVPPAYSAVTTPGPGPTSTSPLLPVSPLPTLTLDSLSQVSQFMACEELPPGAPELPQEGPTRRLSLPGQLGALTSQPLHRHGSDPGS
compound,measurement,setting,value
Fc1cc(-c2cc3sc(N4CCC(N5CCCCC5)CC4)nc3cn2)ccn1,inhibition at 10 µM,hERG (KCNH2),85%
Clc1cnc2nc(N3CCC(N4CCCCC4)CC3)sc2c1,Ki,Histamine H3 receptor [1],125 nM
COc1cc(-c2cnc3nc(N4CCC(N5CCCCC5)CC4)sc3c2)ccn1,inhibition at 10 µM,hERG (KCNH2),98%
N#Cc1ccc(-c2cc3sc(N4CCC(N5CCCCC5)CC4)nc3cn2)cc1,Ki,Histamine H3 receptor [1],126 nM
c1ncc(-c2cnc3nc(N4CCC(N5CCCCC5)CC4)sc3c2)cn1,Ki,Histamine H3 receptor [2],66 nM
same,Activity,Mus musculus [3],0%
same,inhibition at 10 µM,hERG (KCNH2),30%
Oc1ccc(-c2cc3sc(N4CCC(N5CCCCC5)CC4)nc3cn2)cc1,Ki,Histamine H3 receptor [1],213 nM
N#Cc1cc(-c2cc3sc(N4CCC(N5CCCCC5)CC4)nc3cn2)ccc1F,Ki,Histamine H3 receptor [1],46 nM
Oc1ccc(-c2cnc3nc(N4CCC(N5CCCCC5)CC4)sc3c2)cc1,Ki,Histamine H3 receptor [1],59 nM
c1cc2sc(N3CCC(N4CCCCC4)CC3)nc2cn1,Ki,Histamine H3 receptor [1],128 nM
COc1cc(-c2cc3sc(N4CCC(N5CCCCC5)CC4)nc3cn2)ccn1,inhibition at 10 µM,hERG (KCNH2),91%
Brc1cnc2nc(N3CCC(N4CCCCC4)CC3)sc2c1,Ki,Histamine H3 receptor [1],141 nM
c1cnc2nc(N3CCC(N4CCCCC4)CC3)sc2c1,Ki,Histamine H3 receptor [1],139 nM
CC(=O)Nc1cnc2nc(N3CCC(N4CCCCC4)CC3)sc2c1,Ki,Histamine H3 receptor [1],31 nM
CC(=O)c1cccc(-c2cc3sc(N4CCC(N5CCCCC5)CC4)nc3cn2)c1,Ki,Histamine H3 receptor [1],80 nM
COc1cccc(-c2cc3sc(N4CCC(N5CCCCC5)CC4)nc3cn2)c1,Ki,Histamine H3 receptor [1],230 nM
Clc1ccc2nc(N3CCC(N4CCCCC4)CC3)sc2n1,Ki,Histamine H3 receptor [1],1700 nM
Fc1ccc(-c2cc3sc(N4CCC(N5CCCCC5)CC4)nc3cn2)cn1,Ki,Histamine H3 receptor [2],89 nM
same,Activity,Mus musculus [3],95%
same,AUC(0-t) at 24 h,[4],624 ng·h/mL
same,Cmax,[5],234 ng/mL
same,Cmax,[6],33 ng/mL
same,AUC(0-t) at 6 h,in vivo [7],1070 ng·h/mL
Nc1cnc2nc(N3CCC(N4CCCCC4)CC3)sc2c1,Ki,Histamine H3 receptor [1],79 nM
Nc1cnc(-c2cnc3nc(N4CCC(N5CCCCC5)CC4)sc3c2)cn1,inhibition at 10 µM,hERG (KCNH2),20%
N#Cc1cnc2nc(N3CCC(N4CCCCC4)CC3)sc2c1,Ki,Histamine H3 receptor [1],36 nM
Nc1ccc(-c2cnc3nc(N4CCC(N5CCCCC5)CC4)sc3c2)cn1,Activity,Mus musculus [3],3%
CC(=O)Nc1ccc(-c2cnc3nc(N4CCC(N5CCCCC5)CC4)sc3c2)cn1,Ki,Histamine H3 receptor [2],20 nM
same,Activity,Mus musculus [3],45%
same,inhibition at 10 µM,hERG (KCNH2),20%
CC(=O)Nc1cc2sc(N3CCC(N4CCCCC4)CC3)nc2cn1,Ki,Histamine H3 receptor [1],53 nM
CCCN1CCN(c2nc3cnccc3s2)CC1,Kb,Histamine H3 receptor [8],56.2 nM
N#Cc1cc(-c2cnc3nc(N4CCC(N5CCCCC5)CC4)sc3c2)ccc1F,AUC(0-t) at 6 h,in vivo [7],339 ng·h/mL
COc1cccc(-c2cnc3nc(N4CCC(N5CCCCC5)CC4)sc3c2)c1,Ki,Histamine H3 receptor [1],140 nM
Oc1ccc(-c2cc3sc(N4CCC(N5CCCCC5)CC4)nc3cn2)cn1,Ki,Histamine H3 receptor [2],20 nM
same,Activity,Mus musculus [3],1%
Nc1cc2sc(N3CCC(N4CCCCC4)CC3)nc2cn1,Ki,Histamine H3 receptor [1],73 nM
N#Cc1cc2sc(N3CCC(N4CCCCC4)CC3)nc2cn1,Ki,Histamine H3 receptor [1],35 nM
Clc1cc2sc(N3CCC(N4CCCCC4)CC3)nc2cn1,Ki,Histamine H3 receptor [2],75 nM
same,AUC(0-t) at 6 h,in vivo [7],56 ng·h/mL
same,Kp at 96 h,in vivo [9],4.52
same,inhibition at 10 µM,hERG (KCNH2),59%
same,Activity,Mus musculus [10],80%
CC(=O)c1cccc(-c2cnc3nc(N4CCC(N5CCCCC5)CC4)sc3c2)c1,Ki,Histamine H3 receptor [1],33 nM
Fc1ncccc1-c1cc2sc(N3CCC(N4CCCCC4)CC3)nc2cn1,inhibition at 10 µM,hERG (KCNH2),88%
